Active and inactive are the calls of the source. No cut-off for these calls is given here.
How the values were obtained:
Format in all cases: nucleic-acid assay
Nucleic Acid [1] = assay: Displacement of ethidium bromide from minor groove region of DNA at 3 uM by […] analysis
Summary of the method: (§1)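 CSI microarray of hairpinned dsDNA probes covering all 9 bp permutations. The array was incubated 1 h with 6 μM EtBr in binding buffer (100mM NaCl, 100mM Tris pH 8.0). Unlabeled ligand (3 μM) was then added to the EtBr solution for a further 1 h to reach equilibrium. Per-feature ratio of displaced to undisplaced EtBr fluorescence, expressed as FD = 1−(1−Rseq)/(1−RMax).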

Nucleic Acid [2] = assay: Displacement of ethidium bromide from DNA TAGAATA region at 3 uM by […] analysis; summary of the method: as §1
Nucleic Acid [3] = assay: Displacement of ethidium bromide from DNA TGAATAA region at 3 uM by […] analysis; summary of the method: as §1
Nucleic Acid [4] = assay: Displacement of ethidium bromide from DNA TATTAGA region at 3 uM by […] analysis; summary of the method: as §1
Nucleic Acid [5] = assay: Displacement of ethidium bromide from DNA AATA region by […] analysis; summary of the method: as §1
Nucleic Acid [6] = assay: Displacement of ethidium bromide from DNA AAAA region by […] analysis; summary of the method: as §1
Nucleic Acid [7] = assay: Displacement of ethidium bromide from DNA ATAA region by […] analysis; summary of the method: as §1
Nucleic Acid [8] = assay: Displacement of ethidium bromide from DNA TAAA region by […] analysis; summary of the method: as §1
Nucleic Acid [9] = assay: Displacement of ethidium bromide from DNA ATTA region by […] analysis; summary of the method: as §1
Nucleic Acid [10] = assay: Displacement of ethidium bromide from DNA AAAT region by […] analysis; summary of the method: as §1
Nucleic Acid [11] = assay: Displacement of ethidium bromide from DNA ATAT region by […] analysis; summary of the method: as §1
Nucleic Acid [12] = assay: Displacement of ethidium bromide from DNA TATA region by […] analysis; summary of the method: as §1
Nucleic Acid [13] = assay: Displacement of ethidium bromide from DNA TTAA region by […] analysis; summary of the method: as §1
Nucleic Acid [14] = assay: Binding affinity to minor groove region of DNA

In the case of `Cn1cc(NC(=O)c2cc(NC(=O)CNC(=N)N)cn2C)cc1C(=O)NCCC(=N)N` [NETROPSIN], the Activity (Nucleic Acid [1]) is reported as “Active”, the Activity (Nucleic Acid [2]) is reported as “Active” and the Activity (Nucleic Acid [3]) is reported as “Active”. The Activity (Nucleic Acid [4]) was “Active”, the Activity (Nucleic Acid [5]) was “Active” and the Activity (Nucleic Acid [6]) was “Active”. The Activity (Nucleic Acid [7]) was “Active”, the Activity (Nucleic Acid [8]) was “Active” and the Activity (Nucleic Acid [9]) was “Active”. The Activity (Nucleic Acid [10]) was “Active”, the Activity (Nucleic Acid [11]) was “Active” and the Activity (Nucleic Acid [12]) was “Active”. The Activity (Nucleic Acid [13]) was “Active” and the Kd (Nucleic Acid [14]) was 1 nM.

From ChEMBL document CHEMBL1151927, “CSI-FID: high throughput label-free detection of DNA binding molecules” (Bioorg Med Chem Lett, 2009)
